Calls of active or inactive are those of the source. The rule behind the calls is not given here.
How the values were obtained:
[1] = system: Syrian golden hamster; test: Antidyslipidemic activity in high fructose and high-fat diet fed dyslipidemic Syrian golden hamster model assessed as reduction in body weight at 100 mg/kg/day for 7 days; assay type: functional, organism-based; details: Mesocricetus auratus
Outline: (§1)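 Syrian golden hamsters fed high-fructose high-fat diet; oral dosing in 1% gum acacia at 10, 30, 100 mg/kg (or 25 mg/kg) for 7 days, sham control given vehicle; plasma TG, cholesterol, LDL-C, HDL-C, glycerol and NEFA (kits), lipoprotein lipase activity and body weight; % change versus HFD control, six hamsters per group.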

[2] = system: Syrian golden hamster; test: Antidyslipidemic activity in high fructose and high-fat diet fed dyslipidemic Syrian golden hamster model assessed as increase in HDL-cholesterol level at 100 mg/kg/day for 7 days; assay type: functional, Mesocricetus auratus
[3] = system: Syrian golden hamster; test: Antidyslipidemic activity in high fructose and high-fat diet fed dyslipidemic Syrian golden hamster model assessed as reduction in LDL-cholesterol level at 100 mg/kg/day for 7 days; assay type: functional, Mesocricetus auratus; design: scale not given: the % may be the effect or the level left; outline: as §1
[4] = system: Syrian golden hamster; test: Antidyslipidemic activity in high fructose and high-fat diet fed dyslipidemic Syrian golden hamster model assessed as reduction in cholesterol level at 100 mg/kg/day for 7 days; assay type: functional, Mesocricetus auratus; design: scale not given: the % may be the effect or the level left
[5] = system: Syrian golden hamster; test: Antidyslipidemic activity in high fructose and high-fat diet fed dyslipidemic Syrian golden hamster model assessed as reduction in triglyceride level at 100 mg/kg/day for 7 days; assay type: functional, Mesocricetus auratus; design: scale not given: the % may be the effect or the level left; outline: as §1
[6] = system: Mus musculus; test: Reduction in body weight in diabetic C57BL/KsJ db/db mouse model in hyperglycemia at 25 mg/kg, po qd for 10 days relative to untreated control; assay type: functional
Outline: (§2)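 db/db mice (C57BL/KsJ, 12−18 weeks, 40−50 g, glucose 200−350 mg/dL), housed at 23 ± 2.0 °C on a 12 h light cycle. Oral dosing daily for 10 days. Blood glucose checked each morning through day 9. Body weight recorded daily from day 1 to day 10. Mean % change versus vehicle, 5 mice per group; Student t test.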

[7] = system: Mus musculus; test: Antihyperglycemic activity in diabetic C57BL/KsJ db/db mouse model assessed as reduction in plasma insulin level in hyperglycemia at 25 mg/kg, po qd for 10 days; assay type: functional; design: scale not given: the % may be the effect or the level left
Outline: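 db/db mice dosed orally every day for 10 days. On day 11, retro-orbital blood was drawn and plasma insulin measured. Mean % change versus vehicle-treated control, 5 mice per group; Student t test.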

[8] = system: Mus musculus; test: Antidyslipidemic activity in diabetic C57BL/KsJ db/db mouse model assessed as increase in plasma HDL-C/cholesterol ratio at 25 mg/kg, po qd for 10 days; assay type: functional
Outline: (§3)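 db/db mice (blood glucose 200−350, TG 170−250, cholesterol 170−250, HDL-C 32−40 mg/dL) dosed orally at 25 mg/kg daily for 10 days; retro-orbital blood taken on day 11 for plasma TG, cholesterol and HDL-C (and HDL-C/CHOL ratio); mean % change versus vehicle control, 5 mice per group; Student t test.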

[9] = system: Mus musculus; test: Antidyslipidemic activity in diabetic C57BL/KsJ db/db mouse model assessed as reduction in plasma cholesterol level at 25 mg/kg, po qd for 10 days; assay type: functional; design: scale not given: the % may be the effect or the level left; outline: as §3
[10] = system: Mus musculus; test: Antidyslipidemic activity in diabetic C57BL/KsJ db/db mouse model assessed as increase in plasma HDL-cholesterol level at 25 mg/kg, po qd for 10 days; assay type: functional; outline: as §3
[11] = system: Mus musculus; test: Antidyslipidemic activity in diabetic C57BL/KsJ db/db mouse model assessed as reduction in plasma triglyceride level at 25 mg/kg, po qd for 10 days; assay type: functional; design: scale not given: the % may be the effect or the level left; outline: as §3
[12] = system: Mus musculus; test: Antihyperglycemic activity in diabetic C57BL/KsJ db/db mouse model assessed as improvement in glucose tolerance in hyperglycemia at 25 mg/kg, po qd for 10 days; assay type: functional
Outline: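 Male/female C57BL/KsJ db/db mice, 12−18 weeks, 40−50 g, selected for glucose 200−350 mg/dL. Oral dosing daily for 10 days. OGTT on day 10 after an overnight fast: compound at −30 min, then 3 g/kg oral glucose at 0 min. Glucose read at 30, 60, 90 and 120 min. AUC taken versus vehicle, 5 mice per group.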

[13] = system: Mus musculus; test: Antihyperglycemic activity in diabetic C57BL/KsJ db/db mouse model assessed as reduction in hyperglycemia at 25 mg/kg, po qd for 10 days; assay type: functional; design: scale not given: the % may be the effect or the level left; outline: as §2
[14] = system: Rattus norvegicus; test: Antihyperlipidemic activity in Triton-induced dyslipidemic Wistar rat model assessed as reduction in phospholipid level at 100 mg/kg, po; assay type: functional; design: scale not given: the % may be the effect or the level left
Outline: (§4)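 Male Wistar rats, 8−10 weeks, about 160 g, fed normal pellet diet. Triton X-100 given at 400 mg/kg ip; compound given orally in 1% gum acacia. Retro-orbital blood taken 18 h after Triton and serum separated at 1500g for 10 min. TG and cholesterol measured by kit. Mean % change versus dyslipidemic control, 5 animals.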

[15] = system: Rattus norvegicus; test: Antihyperlipidemic activity in Triton-induced dyslipidemic Wistar rat model assessed as reduction in cholesterol level at 100 mg/kg, po; assay type: functional; design: scale not given: the % may be the effect or the level left; outline: as §4
[16] = system: Rattus norvegicus; test: Antihyperlipidemic activity in Triton-induced dyslipidemic Wistar rat model assessed as reduction in triglyceride level at 100 mg/kg, po; assay type: functional; design: scale not given: the % may be the effect or the level left; outline: as §4
[17] = system: Rattus norvegicus; test: Antidiabetic activity in sucrose loaded Wistar rat model assessed as reduction in glucose levels at 100 mg/kg, po; assay type: functional; design: scale not given: the % may be the effect or the level left
[18] = Mean residence time in Sprague-Dawley rat at 2.5 mg/kg, iv by LC-MS/MS method; assay type: ADME, organism-based; design: dose 2.5 mg/kg, route intravenous; details: in vivo
Outline: (§5)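 Male Sprague−Dawley rats given a single 2.5 mg/kg iv dose; one formulation was DMF/PG/water (2:4:4), 0.2 μ filtered. Blood drawn from 0.08 to 48 h. Plasma assayed by LC-MS/MS with linear range 0.78−400 ng/mL.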

[19] = Mean residence time in Sprague-Dawley rat at 25 mg/kg, po by LC-MS/MS method; assay type: ADME, organism-based; design: dose 25 mg/kg, route oral; details: in vivo
Outline: (§6)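 Male Sprague−Dawley rats given a single 25 mg/kg oral dose (aqueous 0.5% methyl cellulose suspension for one compound). Blood drawn from 0.08 to 48 h. LC-MS/MS, linear range 0.78−400 ng/mL.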

[20] = Plasma clearance in Sprague-Dawley rat at 2.5 mg/kg, iv by LC-MS/MS method; assay type: ADME, organism-based; design: dose 2.5 mg/kg, route intravenous; outline: as §5
[21] = Plasma clearance in Sprague-Dawley rat at 25 mg/kg, po by LC-MS/MS method; assay type: ADME, organism-based; design: dose 25 mg/kg, route oral; outline: as §6
[22] = Tmax in Sprague-Dawley rat at 25 mg/kg, po by LC-MS/MS method; assay type: ADME, organism-based; design: dose 25 mg/kg, route oral; details: in vivo; outline: as §6
[23] = Cmax in Sprague-Dawley rat at 2.5 mg/kg, iv by LC-MS/MS method; assay type: ADME, organism-based; design: dose 2.5 mg/kg, route intravenous; details: in vivo; outline: as §5
[24] = Cmax in Sprague-Dawley rat at 25 mg/kg, po by LC-MS/MS method; assay type: ADME, organism-based; design: dose 25 mg/kg, route oral; details: in vivo; outline: as §6
[25] = system: Mus musculus; test: Antidiabetic activity in diabetic C57BL/KsJ db/db mouse model assessed as reduction in postprandial glucose level in hyperglycemia at 25 mg/kg, po measured 2 hrs post dose; assay type: functional; design: scale not given: the % may be the effect or the level left
Outline: (§7)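 db/db mice (C57BL/KsJ, 12−18 weeks, 40−50 g; selected by glucose 200−350 mg/dL) dosed orally daily for 10 consecutive days at 1, 3, 10, 25 or 50 mg/kg; postprandial blood glucose profile recorded on day 6 with food access interrupted; mean % change versus vehicle in 5 animals per group; Student t test.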

[26] = system: Mus musculus; test: Antidiabetic activity in diabetic C57BL/KsJ db/db mouse model assessed as reduction in postprandial glucose level in hyperglycemia at 10 mg/kg, po measured 2 hrs post dose; assay type: functional; design: scale not given: the % may be the effect or the level left; outline: as §7
[27] = system: Mus musculus; test: Antidiabetic activity in diabetic C57BL/KsJ db/db mouse model assessed as reduction in postprandial glucose level in hyperglycemia at 3 mg/kg, po measured 2 hrs post dose; assay type: functional; design: scale not given: the % may be the effect or the level left; outline: as §7
[28] = system: Mus musculus; test: Antidiabetic activity in diabetic C57BL/KsJ db/db mouse model assessed as reduction in postprandial glucose level in hyperglycemia at 1 mg/kg, po measured 2 hrs post dose; assay type: functional; design: scale not given: the % may be the effect or the level left; outline: as §7
[29] = system: Mus musculus; test: Antidiabetic activity in diabetic C57BL/KsJ db/db mouse model assessed as improvement in glucose tolerance in hyperglycemia at 100 mg/kg, po measured 2 hrs post dose; assay type: functional
[30] = system: Mus musculus; test: Antidiabetic activity in diabetic C57BL/KsJ db/db mouse model assessed as improvement in glucose tolerance in hyperglycemia at 25 mg/kg, po measured 2 hrs post dose; assay type: functional
[31] = system: Mus musculus; test: Antidiabetic activity in diabetic C57BL/KsJ db/db mouse model assessed as improvement in glucose tolerance in hyperglycemia at 10 mg/kg, po measured 2 hrs post dose; assay type: functional
[32] = system: Mus musculus; test: Antidiabetic activity in diabetic C57BL/KsJ db/db mouse model assessed as improvement in glucose tolerance in hyperglycemia at 3 mg/kg, po measured 2 hrs post dose; assay type: functional
[33] = system: Mus musculus; test: Antidiabetic activity in diabetic C57BL/KsJ db/db mouse model assessed as improvement in glucose tolerance in hyperglycemia at 1 mg/kg, po measured 2 hrs post dose; assay type: functional
[34] = Oral bioavailability in Sprague-Dawley rat at 25 mg/kg by LC-MS/MS method; assay type: ADME, organism-based; details: in vivo; outline: as §6
[35] = Elimination half life in Sprague-Dawley rat at 2.5 mg/kg, iv by LC-MS/MS method; assay type: ADME, organism-based; design: dose 2.5 mg/kg, route intravenous; details: in vivo, read-out: beta t1/2 (converted); outline: as §5
[36] = Elimination half life in Sprague-Dawley rat at 25 mg/kg, po by LC-MS/MS method; assay type: ADME, organism-based; design: dose 25 mg/kg, route oral; details: in vivo, read-out: beta t1/2 (converted); outline: as §6
[37] = Volume of distribution in Sprague-Dawley rat at 2.5 mg/kg, iv by LC-MS/MS method; assay type: ADME, organism-based; design: dose 2.5 mg/kg, route intravenous; details: in vivo; outline: as §5
[38] = system: Rattus norvegicus; test: Volume of distribution in Sprague-Dawley rat at 25 mg/kg, po by LC-MS/MS method; assay type: ADME, organism-based; design: dose 25 mg/kg, route oral; details: in vivo; outline: as §6
[39] = system: Rattus norvegicus; test: AUC in Sprague-Dawley rat at 25 mg/kg, po by LC-MS/MS method; details: in vivo
[40] = system: Rattus norvegicus; test: AUC in Sprague-Dawley rat at 2.5 mg/kg, iv by LC-MS/MS method; details: in vivo
[41] = system: Mus musculus; test: Antidiabetic activity in diabetic C57BL/KsJ db/db mouse model assessed as reduction in postprandial glucose level in hyperglycemia at 50 mg/kg, po measured 2 hrs post dose; design: scale not given: the % may be the effect or the level left

## CC(C)NCC(O)COc1ccc2c(=O)cc(-c3cc(O)cc(O)c3)oc2c1 (racemic)
[1]
  Activity: Active
[2]
  Activity: 14.9%
[3]
  Activity: 47.7%
[4]
  Activity: 13.8%
[5]
  Activity: 48.9%
[6]
  Activity: inactive
[7]
  Activity: 22.3%
[8]
  Percent increase in HDL-C/cholesterol ratio vs vehicle: 32.1
[9]
  Activity: 15.3%
[10]
  Activity: 11.8%
[11]
  Activity: 14.2%
[12]
  Activity: 33.2%
[13]
  Activity: 39.5%
[14]
  Activity: 28%
[15]
  Activity: 32%
[16]
  Activity: 32%
[17]
  Activity: 29%

## CC(C)NC[C@H](O)COc1ccc2c(=O)cc(-c3cc(O)cc(O)c3)oc2c1
[18]
  MRT: 4.9 h
[19]
  MRT: 5.96 h
[20]
  clearance: 55 mL/min/kg
[21]
  CL/F: 54.5 mL/min/kg
[22]
  Tmax: 0.33 h
[23]
  Cmax: 1810 ng/mL
[24]
  Cmax: 21.2 ng/mL
[25]
  Activity: 31.6%
[26]
  Activity: 31.2%
[27]
  Activity: 27.1%
[28]
  Activity: 12.1%
[29]
  Activity: 49.2%
[30]
  Activity: 41.1%
[31]
  Activity: 30.7%
[32]
  Activity: 19.7%
[33]
  Activity: 12%
[6]
  Activity: inactive
[7]
  Activity: 39.2%
[8]
  Percent increase in HDL-C/cholesterol ratio vs vehicle: 68.7
[9]
  Activity: 27%
[10]
  Activity: 23.1%
[11]
  Activity: 21%
[12]
  Activity: 29.7%
[13]
  Activity: 45.6%
[34]
  bioavailability: 0.52%
[35]
  half-life: 4.83 h
[36]
  half-life: 3.39 h
[37]
  Vd: 16.2 L/kg
[38]
  Vd: 16.18 L/kg
[39]
  AUC: 39.5 ng·h/mL
[40]
  AUC: 756 ng·h/mL
[41]
  Activity: 35.4%
